Compound activity: PubChem BioAssay, several laboratories
The full list was thinned out, with hits kept by preference.
FXN GAA850 act – frataxin GAA850 promoter activation; AID 540364; hit rate 0.56% among 360,000; activation, % at 6 µM; HEK293 lucGAA850 FXN promoter luciferase reporter, 24 h; percent of 10 µM SAHA response;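 active = activation above the average of all compounds screened plus 3 SD, cutoff fixed separately per campaign, cut at about 7.5% in these data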
UPR CHOP act – apoptotic UPR (CHOP) activation; AID 449763; hit rate 0.34% among 330,000; CHO-CHOP luciferase reporter, luminescence; percent of tunicamycin response over DMSO baseline; activation, % at 10 µM;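 active = at 10 µM dose, activation of 40% or more, normalized to positive control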
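Evaluation: % reporter activation, DMSO baseline versus tunicamycin full activation; System: CHO-CHOP luciferase reporter cell line; Input: 500 cells/well; Incubation: 6 h compound treatment, 37 °C; Measured by: Steady-Glo luciferase luminescence; Dosing: one dose, 10 µM in 0.5% DMSO; Buffer or medium: F12 medium, 10% FBS; Benchmarks: positive tunicamycin 10 µg/mL, negative DMSO alone.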
CHOP inhibitor – inhibitors of CHOP induction in ER stress response. CHO-K1 CHOP-promoter luciferase, tunicamycin-induced, 15-18 h. inhibition, % at 10 µM. hit rate 3.8% among 220,000. AID 2732;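 active = compounds that reduced the stress-induced luciferase reporter signal by more than about 70% of percent inhibition, limit read from the data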
UPR XBP1 act – adaptive UPR (XBP1) activation; activation, % at 20 µM; AID 463104; CHO-XBP1 luciferase reporter, IRE1-XBP1 UPR activation, luminescence; percent of tunicamycin response, DMSO as zero; hit rate 0.33% among 330,000;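 active = versus positive control, 20 µM dose yields 30% or more activation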
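Assay system: CHO-XBP1 luciferase reporter cells; Schedule: 6 h treatment, 37 °C; Detection: glow luminescence from Steady-Glo reagent; Benchmarks: high control tunicamycin 10 µg/mL final, low control DMSO vehicle only.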
Hits are given with their value.

Results for COC(=O)c1ccc(CSc2nc3ccccc3o2)cc1 ?
FXN GAA850 act: inactive; UPR CHOP act: inactive; CHOP inhibitor: inactive; UPR XBP1 act: inactive

How did CC(=O)Nc1cncc(-c2cnn(CC(C)C)c2)n1 do in these assays?
FXN GAA850 act: inactive

Results for CCCOP(=O)(OCCC)C(Nc1cccc(C(F)(F)F)c1)c1ccc(C)cc1 (centres undefined) ?
FXN GAA850 act: inactive; UPR CHOP act: inactive; CHOP inhibitor: 90.3; UPR XBP1 act: inactive

How did C(=N\Nc1ccc2ccccc2n1)/c1ccc2c(c1)OCCO2 do in these assays?
FXN GAA850 act: inactive; UPR CHOP act: inactive; CHOP inhibitor: 75.1; UPR XBP1 act: inactive

What do the screens show for `O=c1oc2ccccc2c2c1C(c1ccc(Cl)cc1)Nc1ccc3ccccc3c1-2` (centres undefined)?
FXN GAA850 act: inactive; UPR CHOP act: inactive; CHOP inhibitor: inactive; UPR XBP1 act: inactive

How did COc1ccc(-n2nc(C(=O)Nc3ccc4c(c3)OCO4)c3c4ccccc4n(C)c3c2=O)cc1 do in these assays?
FXN GAA850 act: inactive; UPR CHOP act: inactive; UPR XBP1 act: inactive

What do the screens show for `Cc1ccc(S(=O)(=O)N2CCOCC2)cc1NC(=O)c1cc2c(s1)CCC2`?
FXN GAA850 act: inactive; UPR CHOP act: inactive; CHOP inhibitor: inactive; UPR XBP1 act: inactive

Results for O=S(=O)(NCc1ccc2c(c1)OCO2)c1ccc2c(c1)oc1ccccc12 ?
FXN GAA850 act: inactive; UPR CHOP act: inactive; CHOP inhibitor: 95; UPR XBP1 act: inactive

How did CCCC(=O)Nc1cccc(-c2nc3ccccc3o2)c1 do in these assays?
FXN GAA850 act: inactive; UPR CHOP act: inactive; CHOP inhibitor: inactive; UPR XBP1 act: inactive

Results for COc1cccc(/C=N/NC(=O)CCn2c3ccccc3c3ccccc32)c1 ?
FXN GAA850 act: inactive; UPR CHOP act: inactive; CHOP inhibitor: 89.1; UPR XBP1 act: inactive

What do the screens show for `Cc1ccc2cc3c(NC(=O)c4ccco4)nn(CC(C)C)c3nc2c1`?
FXN GAA850 act: inactive; UPR CHOP act: inactive; CHOP inhibitor: 70.2; UPR XBP1 act: inactive

Results for CC1=C(c2ccccc2)C(O)(c2ccccc2)C(C)C1=O (centres undefined) ?
FXN GAA850 act: inactive

How did Cc1ccc(S(=O)(=O)NCC(=O)Nc2ccc(C(F)(F)F)cc2)cc1 do in these assays?
FXN GAA850 act: inactive; UPR CHOP act: inactive; CHOP inhibitor: 92.1; UPR XBP1 act: inactive

What do the screens show for `O=c1c(Br)ccc(Br)cc1Br`?
FXN GAA850 act: inactive

Results for CC(C)(C)c1cc[n+](C2=C([O-])c3ccccc3C(=O)/C2=N\S(=O)(=O)c2cccs2)cc1 ?
FXN GAA850 act: inactive; UPR CHOP act: inactive; CHOP inhibitor: 81.0; UPR XBP1 act: inactive

What do the screens show for `CCc1ccc(C2NC(=S)NC3=C2C(=O)N(c2ccccc2OC)C(c2ccc(CC)cc2)N3)cc1` (centres undefined)?
FXN GAA850 act: inactive; UPR CHOP act: inactive; CHOP inhibitor: inactive; UPR XBP1 act: inactive

What do the screens show for `CCCCc1nc2sc3c(SCC(=O)NCc4ccco4)ncnc3c2c2c1CCC2`?
FXN GAA850 act: inactive; UPR CHOP act: inactive; CHOP inhibitor: 86.1; UPR XBP1 act: inactive

Results for O=C(N/N=C/c1ccc(OC(=O)c2ccccc2)cc1)c1ccc(CN2CCOCC2)cc1 ?
FXN GAA850 act: inactive; UPR CHOP act: inactive; CHOP inhibitor: 71.3; UPR XBP1 act: inactive

What do the screens show for `O=C(Nc1ccccc1Cl)c1cc(C2CCCN(C(=O)c3cccs3)C2)on1` (centres undefined)?
FXN GAA850 act: inactive

What do the screens show for `CC(Sc1ccc(Cl)cc1)C(=O)Nc1ccccc1-c1ccccc1` (centres undefined)?
FXN GAA850 act: inactive; CHOP inhibitor: 92.9

How did C[C@@H]1CN([C@@H](C)CO)C(=O)CCCn2nncc2CO[C@@H]1CN(C)S(=O)(=O)c1cccc(F)c1 do in these assays?
FXN GAA850 act: inactive

Results for O=C1C2C(c3ccccc3)=NN(c3ccccc3)C2C(=O)N1c1ccccc1 (centres undefined) ?
FXN GAA850 act: inactive; UPR CHOP act: inactive; CHOP inhibitor: 73; UPR XBP1 act: inactive

How did COc1ccc2[nH]cc(C(=O)CN3CC(C)CC(C)C3)c2c1 (centres undefined) do in these assays?
FXN GAA850 act: inactive; UPR CHOP act: inactive; UPR XBP1 act: inactive

What do the screens show for `CN1OC[C@@H]2CN(S(=O)(=O)c3cccc4ccccc34)[C@H](c3ccc(-c4cccnc4)cc3)C[C@@H]21`?
FXN GAA850 act: inactive

What do the screens show for `COC(=O)c1c(NC(=O)COC(=O)CNC(=O)C2CCCCC2)sc(C)c1C`?
FXN GAA850 act: inactive; UPR CHOP act: inactive; CHOP inhibitor: 78; UPR XBP1 act: inactive
